Assay outcomes deposited in PubChem by The Scripps Research Institute Molecular Screening Center.
PAFAH1B3 inh: blocks human PAF acetylhydrolase 1B catalytic subunit 3; Q15102; 0.28% of 340,000 active; AID 492972; inhibition, % at 3.39 µM; recombinant PAFAH1B3, FP-rhodamine probe, fluorescence polarization;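 active = inhibition above the screen-wide average of all tested compounds plus 3 SD, cut at about 25% in these data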;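 also: 0% = enzyme with DMSO only and 100% = wells lacking PAFAH1B3 protein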
Target sequence (Q15102 whole entry, looked up): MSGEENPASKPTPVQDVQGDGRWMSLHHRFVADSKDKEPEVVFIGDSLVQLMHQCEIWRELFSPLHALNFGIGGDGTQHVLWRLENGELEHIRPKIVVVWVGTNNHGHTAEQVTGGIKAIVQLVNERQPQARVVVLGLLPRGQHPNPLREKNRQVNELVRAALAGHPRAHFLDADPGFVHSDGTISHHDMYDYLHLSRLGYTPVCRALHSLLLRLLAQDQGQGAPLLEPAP
PAFAH2 inh: inhibitors of human PAFAH2; recombinant PAFAH2, FP-rhodamine activity probe, fluorescence polarization; inhibition, % at 3.39 µM; 0.99% of 340,000 active; AID 492956;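 active = inhibition above the mean over all tested compounds plus 3 SD, cut at about 30% in these data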;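 also: inhibitors block probe labeling of enzyme so polarization drops; 0% = enzyme with DMSO and 100% = wells lacking PAFAH2 protein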
PAFAH1B2 inh: PAFAH1B2 (human) inhibition; P68402; AID 492953; recombinant PAFAH1B2, FP-rhodamine activity probe, fluorescence polarization; 1.2% of 340,000 active; inhibition, % at 3.39 µM;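 active = inhibition above the mean of all tested compounds plus 3 SD, cut at about 24% in these data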;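 also: 0% = enzyme with DMSO and 100% = wells lacking PAFAH1B2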
ASAP1 GAP inh: blocks human ASAP1-stimulated Arf1 GTP hydrolysis; inhibition, % at 16.5 µM; Q9ULH1; AID 624377; 0.19% of 360,000 active; GDP FP detection; in the data active = inhibition above about 25%;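 also: 0% = vehicle with enzyme and substrate and 100% = no enzyme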
Target sequence (Q9ULH1 325-724 limits assumed): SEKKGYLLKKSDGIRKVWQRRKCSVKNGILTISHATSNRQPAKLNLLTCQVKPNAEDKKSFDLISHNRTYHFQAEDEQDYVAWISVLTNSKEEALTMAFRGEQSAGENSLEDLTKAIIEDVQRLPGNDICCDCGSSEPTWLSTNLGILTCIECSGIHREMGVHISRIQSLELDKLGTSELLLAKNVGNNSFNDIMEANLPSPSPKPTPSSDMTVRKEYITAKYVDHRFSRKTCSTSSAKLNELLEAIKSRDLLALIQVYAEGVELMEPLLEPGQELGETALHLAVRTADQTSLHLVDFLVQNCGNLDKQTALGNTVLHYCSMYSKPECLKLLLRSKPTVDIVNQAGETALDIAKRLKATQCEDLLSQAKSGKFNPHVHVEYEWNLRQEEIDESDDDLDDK
ARFGAP1 inhibitor: rat ARFGAP1 inhibition | Q62848 | Arfgap1-stimulated ARF1 GTP hydrolysis, GDP FP detection | inhibition, % at 16.5 µM | 0.26% of 360,000 active;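 active = inhibition above a per-plate limit, mean inhibition of low control wells plus 3 SD, cut at about 25% in these data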;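 also: 0% = DMSO wells with enzyme and 100% = wells lacking Arfgap1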
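system = rat Arfgap1 catalytic domain, aa 1-136 | technique = FP, GDP Alexa 633 tracer displaced from anti-GDP antibody, 620/688 nm | compound = one concentration, 16.5 µM, DMSO 1.26% | medium = HEPES-based buffer, pH 7.5 | timing = compound-enzyme preincubation 20 min, reaction 120 min, detection 60 min, 25 °C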
pPAFAH FP inh: pPAFAH (human) enzyme inhibition | Q13093 | recombinant pPAFAH, FP-rhodamine probe fluorescence polarization | inhibition, % at 3.39 µM | 1.5% of 330,000 active;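 active = inhibition above the mean inhibition across the screen plus 3 SD, cut at about 25% in these data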;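 also: inhibitors block binding of the rhodamine activity-based probe so polarization drops; 0% = enzyme with DMSO and 100% = wells lacking pPAFAH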
pPAFAH confirm: pPAFAH (human) inhibition, confirmed; recombinant pPAFAH, FP-Rh probe fluorescence polarization; AID 463230; 72% of 2,300 active; shares compounds with pPAFAH FP inh; inhibition, % at 3.39 µM;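 active = mean inhibition of the triplicate above the hit cutoff set for the earlier primary screen, cut at about 25% in these data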;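 also: 0% = enzyme with DMSO and 100% = wells lacking pPAFAH enzyme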
Active calls of the source: *; . = no result given. An excerpt weighted towards active compounds, which were near 2.8% of everything screened.

SMILES | PAFAH1B3 inh | PAFAH2 inh | PAFAH1B2 inh | ASAP1 GAP inh | ARFGAP1 inhibitor | pPAFAH FP inh | others
CC1(C)OC(c2ccccc2)=C/C(=C/C=C2C(=O)NC(=S)NC2=O)O1 | . | . | . | -1 | -2 | -21
Cc1cc(N2CCNC[C@H]2C)ccc1N1CCN[C@H](C)C1 | . | . | . | -8 | -3 | .
COc1ccc(OC)c(N2C(=O)NC(=O)/C(=C\c3ccc([N+](=O)[O-])s3)C2=O)c1 | 61* | 54* | 47* | -8 | -17 | 64* | pPAFAH confirm=69*
CCCCn1c(C)c(C(=O)OCC)c2c(CN3CCCC3)c(O)ccc21 | -7 | 5 | -5 | 0 | -1 | 27*
N/C(=N\N=C/c1ccc(-c2ccc(O)c(C(=O)O)c2)o1)N[N+](=O)[O-] | 30* | 12 | 11 | 2 | 1 | 50* | pPAFAH confirm=35*
CN1CCC(c2c[nH]c3ccccc23)C1 (stereo not given) | 8 | 8 | 7 | -11 | -2 | 44* | pPAFAH confirm=4
O=c1[nH]c(=S)n(Cc2ccc(F)cc2)c(O)c1C=NCc1ccc2c(c1)OCO2 | 4 | -9 | 0 | -4 | -12 | 9
C[C@@H]1CN(C2CCC(C#N)(c3ccc(F)cc3)CC2)CC[C@]1(C(=O)O)c1ccccc1 (stereo not given in full) | -5 | -12 | -7 | -6 | 13 | 5
Cc1ccc(Sc2ccc(C=C3C(=O)N(C)C(=O)N(C)C3=O)o2)cc1 | -6 | 2 | 57* | -4 | -7 | 8
O=C1NC(=O)C(=Cc2ccc(SC3CCCCC3)o2)C(=O)N1 | 13 | 45* | 88* | -2 | 2 | 12
CC[C@@H]1C[C@H]2CC[C@H](O2)[C@H](C)C(=O)O[C@@H](C)C[C@@H]2CC[C@@H](O2)[C@@H](C)C(=O)O[C@H](C)C[C@H]2CC[C@H](O2)[C@H](C)C(=O)O[C@@H](C)C[C@@H]2CC[C@@H](O2)[C@@H](C)C(=O)O1 | . | . | . | 8 | . | .
COC(=O)[C@]1(C)C[C@H]1[C@H](NP(=O)(c1ccccc1)c1ccccc1)c1ccccc1 | 4 | -5 | -4 | 8 | 1 | -2
Brc1ccccc1CNCCc1ccc2c(c1)OCO2 | 8 | -6 | 2 | 2 | 8 | -4
COc1ccc(CN2CCCCC2c2cccnc2)cc1C (stereo not given) | 14 | 5 | -1 | 2 | -2 | -2
NS(=O)(=O)c1ccc(N=Nc2c(O)[nH]c(=S)[nH]c2=O)cc1 | 8 | -2 | 3 | -8 | 10 | 7
CCCCSP1(=S)NCCCO1 (stereo not given) | 4 | 1 | -2 | -5 | -9 | -4
CN1CCc2cc3c(c4c2C1Cc1ccccc1-4)OCO3 (stereo not given) | 13 | 26 | 11 | 5 | 5 | 29*
CCN1C(=O)CC(=O)N(CC)C1=S | . | . | . | -5 | 7 | .
CN1/C(=C\C=C2C(=O)NC(=S)NC2=O)C(C)(C)c2ccccc21 | -378 | 38* | 68* | 5 | 11 | .
C=C[C@@H]1C[C@@]1(C)[C@@H](NP(=O)(c1ccccc1)c1ccccc1)c1ccccc1 | 8 | 6 | 41* | -4 | -3 | 5
O=C1NC(=O)N(CCNc2ncc(C(F)(F)F)cc2Cl)C(=O)C1Cc1ccc(Cl)cc1 (stereo not given) | 13 | 2 | 29* | 1 | -4 | 7
COC(=O)C1C(c2ccc(Cl)cc2)CC2CCC1N2C (stereo not given) | . | . | . | 3 | -3 | .
O=C1NC(=O)N(c2ccccc2)C(=O)/C1=C\c1ccc([N+](=O)[O-])s1 | . | . | . | -10 | -1 | 56* | pPAFAH confirm=46*
CCC(C)c1ccc(N2C(=O)NC(=O)/C(=C/c3cccn3CCOc3ccc(C)cc3)C2=O)cc1 (stereo not given) | 5 | 25 | 17 | -10 | -18 | 28*
Cc1cccc2c1N(N=O)CCC2 | 8 | 4 | 3 | -15 | -10 | 7
SMILES | PAFAH1B3 inh | PAFAH2 inh | PAFAH1B2 inh | ASAP1 GAP inh | ARFGAP1 inhibitor | pPAFAH FP inh | others
OC1CN2CCC(O)C2C(O)C1O (stereo not given) | . | . | . | 8 | 2 | .
O=S(=O)(NC1CCCCCCC1)OCC(Cl)(Cl)Cl | -5 | 7 | 48* | -5 | 0 | 29*
O=c1c2ccccc2nc(/C=C/c2ccc(O)c(O)c2)n1-c1ccccc1 | 8 | 1 | -1 | 8 | 8 | 30*
CN1C(=O)NC(=O)/C(=C/c2ccc([N+](=O)[O-])o2)C1=O | . | . | . | -3 | -8 | 12
O=S(=O)(c1ccc(Cl)cc1)c1ccc(Cl)cc1 | 10 | 4 | 66* | -16 | 2 | -2
NCC(O)c1cc(O)c(O)cc1F (stereo not given) | 2 | 4 | 1 | -15 | -5 | 27*
O=C(Cn1nc(-c2ccc(Cl)cc2)ccc1=O)N1CCC2(CC1)OCCO2 | -2 | -1 | -1 | -8 | -3 | 18
O=C(c1ccc(N2CCCCCC2)c([N+](=O)[O-])c1)N1CCC2(CC1)OCCO2 | 9 | 11 | 4 | 8 | 0 | 33*
Cn1ncnc2c(=O)n(C)c(=O)nc1-2 | 75* | 59* | 51* | . | . | 5
O=c1[nH]c(=S)[nH]c(O)c1N=Nc1cc(S(=O)(=O)Nc2ccc(Cl)cc2)ccc1Cl | 43* | 24 | 21 | -1 | -27 | 49* | pPAFAH confirm=95*
Cc1nn(Cc2ccccc2)c(C)c1C(=O)O | 5 | -1 | -3 | 14 | 10 | 0
CNC(=O)Oc1cc2c(cc1C(C)(C)C)CCC2 | 5 | -6 | 9 | -12 | 11 | .
CC1=CC(=C2C(=O)NC(=S)NC2=O)C=C(C(F)(F)F)N1CCc1ccccc1 | . | . | . | . | . | 2
O=S(=O)(c1ccc(O)cc1)c1ccc(O)cc1 | 8 | -3 | 4 | 7 | -9 | 3
C=CCn1c(O)c(C(CC)=Nc2ccc(N(C)C)cc2)c(=O)[nH]c1=O | . | . | . | 4 | -14 | 34*
CN1C(=O)NC(=O)/C(=C/c2ccc([N+](=O)[O-])s2)C1=O | 23 | 29 | 22 | 12 | -7 | 25*
C/C=C(\C)C(=O)OC1C(C)=C2C(C1OC(=O)CCCCC)C(C)(OC(C)=O)CC(OC(=O)CCC)C1(O)C2OC(=O)C1(C)O (stereo not given) | . | . | . | . | . | 38*
Cc1nn(-c2ccccc2)c2c1C(c1ccc3c(c1)OCO3)SCC(=O)N2 (stereo not given) | 6 | 2 | 2 | 6 | 0 | -5
CC(C)(C)c1cc(O)ccc1O | . | . | . | 1 | 1 | .
Cc1ccc(OC(F)F)c(N2C(=O)C3C4CCC(O4)C3C2=O)c1 (stereo not given) | 5 | -2 | 3 | 4 | -7 | -3
CCCCN1C(=O)/C(=C\c2ccco2)C(=O)N(CCc2ccccc2)C1=O | -18 | 9 | -4 | -5 | 4 | 29*
